This is a sample that favours compounds with a hit; in the whole collection about 2.7% have one here.
S100A4 MyoIIA = inhibitors of S100A4-myosin IIA peptide binding, primary screen, biochemical, fluorescence polarization, TAMRA-MyoIIA peptide | Protein S100-A4 (Homo sapiens), P26447 | inhibition, % at 10.7 µM | 0.14% of 360,000 active | AID 652163, 2013;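 active = mean inhibition of at least 70% across replicates, with every replicate also reaching that level; inconclusive = mean inhibition reaches 70% but some replicates fall short; inactive = mean inhibition below 70%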
Target sequence (P26447 whole entry, looked up): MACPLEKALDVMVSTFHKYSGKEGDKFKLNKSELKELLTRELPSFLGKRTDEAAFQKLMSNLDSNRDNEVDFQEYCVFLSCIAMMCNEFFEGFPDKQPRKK
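Test system – S100A4 monomer (human) · Compound – single-point compound testing · Schedule – 5 min incubation before reading · Probe or stimulus – TAMRA-labelled myosin IIA heavy-chain peptide probe, 5 nM · Benchmarks – neutral control DMSO, positive control TFP · Medium – Calcium-containing HEPES buffer, pH 7.2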
DENV2 CPE rescue = inhibitors of DENV2 cytopathic effect, primary screen, cell-based, plate reader, single concentration; AID 651640, 2012; DENV2-infected cells, cytopathic effect rescue; 1.7% of 350,000 active; CPE inhibition, % at 9.99 µM; in the data active = CPE inhibition above about 20%, passing the limit was not always enough; inconclusive = no clear call, values can overlap the other calls; tested in BHK-21 cells;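 also: 0% = median of neutral control wells and 100% = median of positive control wells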
CaV13 ICDI inh = Disruptors of the CACNA1D IQ motif to Ca2+-dependent inactivation inhibitor domain association, primary screening, Förster resonance energy transfer in intact living …; AID 743397; 0.098% of 340,000 active; HEK cells, CFP/YFP FRET ICDI-IQ, plate reader, 10 min; percent FRET-ratio fall versus neutral wells; inhibition, % at 12.3 µM;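 active = mean replicate inhibition of at least 30% and at least 1% of replicates passing that level; inconclusive = only one of the two criteria is met; inactive = neither criterion is met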;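 also: 0% = median of the neutral control wells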
MLL AF4-AF9 inh = inhibitors of AF4 peptide binding to AF9, primary screen, biochemical, AlphaScreen, biotin-AF4 peptide, FLAG-AF9, single point | inhibition, % at 10 µM | Protein AF-9 (Homo sapiens), P42568 | AID 651704, 2012 | 0.47% of 350,000 active;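 active = every replicate reaching a set inhibition limit, whatever the replicate mean, cut at about 25% in these data; inconclusive = mean inhibition reaches that limit but some replicates miss it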;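 also: 0% = plate neutral control median and 100% = total signal loss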
Target sequence (P42568 whole entry, looked up): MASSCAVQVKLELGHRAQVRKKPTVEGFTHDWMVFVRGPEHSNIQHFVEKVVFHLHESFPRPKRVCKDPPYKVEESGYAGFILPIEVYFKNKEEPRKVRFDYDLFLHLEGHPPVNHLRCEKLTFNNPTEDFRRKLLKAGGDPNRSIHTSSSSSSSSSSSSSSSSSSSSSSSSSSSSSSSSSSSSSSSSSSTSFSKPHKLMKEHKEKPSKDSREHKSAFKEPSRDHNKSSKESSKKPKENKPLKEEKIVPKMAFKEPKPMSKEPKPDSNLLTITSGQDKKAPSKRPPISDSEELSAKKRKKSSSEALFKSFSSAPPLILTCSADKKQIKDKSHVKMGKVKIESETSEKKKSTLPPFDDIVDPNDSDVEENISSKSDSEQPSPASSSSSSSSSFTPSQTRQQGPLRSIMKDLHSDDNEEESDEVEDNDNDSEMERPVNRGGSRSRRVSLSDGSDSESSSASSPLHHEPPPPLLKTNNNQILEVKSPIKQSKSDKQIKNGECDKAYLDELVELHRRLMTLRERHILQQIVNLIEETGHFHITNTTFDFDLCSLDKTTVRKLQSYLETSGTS
SIRT5 block = SIRT5 desuccinylase inhibitors, primary screen, biochemical, fluorescence imaging, single point, set 5; 1.1% of 330,000 active; Purified SirT5, succinyl-peptide AMC, trypsin-coupled fluorescence; NAD-dependent protein deacylase sirtuin-5, mitochondrial (Homo sapiens), Q9NXA8; AID 652115, 2013; inhibition, % at 15 µM; in the data active = inhibition above about 15%; inconclusive = no clear call, values can overlap the other calls
Starred values were filed as active, the others as inactive; ? = inconclusive; . = not tested or not shown; ! = a repeat was not active.

SMILES | S100A4 MyoIIA | DENV2 CPE rescue | CaV13 ICDI inh | MLL AF4-AF9 inh | SIRT5 block
Cc1ncc(CO)c(/C=N/NC(=O)c2ccc(O)cc2)c1O | . | . | -6 | . | .
C[C@@H]1CN([C@@H](C)CO)C(=O)c2cc(NC(=O)Nc3ccc(C(F)(F)F)cc3)ccc2O[C@@H]1CN(C)C(=O)Nc1ccc2c(c1)OCO2 | -5 | 10 | . | 2 | 15*
CCCn1c2ccccc2c2nnc(SCCN3CCOCC3)nc21 | -3 | 4 | -1 | 0 | 19*
COc1ccc(CN(C)C[C@H]2OCCCC[C@H](C)Oc3ccc(NC(=O)NC(C)C)cc3C(=O)N([C@@H](C)CO)C[C@@H]2C)cc1 | -8 | 4 | . | -2 | -3
C#CCOCCOCCOCCNc1nc(N2CCN(C(=O)[C@H](CCCCN)n3cc(CN)nn3)CC2)nc(N2CCN(C(=O)[C@H](CCC(=O)O)n3cc([C@@H](N)[C@H](C)CC)nn3)CC2)n1 | -2 | ? | -5 | 1 | .
C[C@H](CO)N1C[C@H](C)[C@H](CN(C)CC2CCOCC2)Oc2cc(C#CC3CC3)ccc2S1(=O)=O | -10 | 22* | . | 5 | -2
C[C@H]1CN([C@@H](C)CO)C(=O)c2cc(NC(=O)CCN3CCOCC3)ccc2O[C@H]1CN(C)S(C)(=O)=O | -8 | 0 | . | -4 | -1
C[C@H](CO)N1C[C@H](C)[C@H](CN(C)S(=O)(=O)c2ccc(C(F)(F)F)cc2)OCc2ccccc2-c2ccccc2C1=O | -1 | 33* | . | 1 | 8
O=[N+]([O-])c1ccc2nc(C(O)C(O)c3nc4ccc([N+](=O)[O-])cc4[nH]3)[nH]c2c1 (configuration not stated) | 0 | 8 | -6 | -1 | 100*
Cc1csc2ncc(C(=O)N3c4ccccc4CC3C)c(=O)n12 (configuration not stated) | -2 | 2 | -3 | 3 | 16*
O=S(=O)(Cc1ccccc1)N1CCCCN2[C@H](CO)[C@@H](c3ccc(-c4ccc(F)cc4)cc3)[C@H]2C1 | 3 | 41* | . | -4 | -1
CCC(C)Nc1nc(N)c([N+](=O)[O-])c(NCCO)n1 (configuration not stated) | 3 | 94* | -4 | . | 2
O=C(Nc1ccccc1)/C(=C/c1ccc(O)cc1)NC(=O)c1ccco1 | -2 | -2 | -8 | -7 | 30*
C[C@@H]1CN([C@@H](C)CO)C(=O)c2cccc(NC(=O)Nc3ccc(C(F)(F)F)cc3)c2O[C@@H]1CN(C)Cc1ccc(-c2ccccc2)cc1 | 2 | 4 | . | -3 | 2
COc1ccc(CN(C)C[C@H]2OCCCC[C@H](C)Oc3ccc(NC(=O)Nc4ccc(F)cc4)cc3C(=O)N([C@@H](C)CO)C[C@H]2C)cc1 | -6 | -9 | . | 6 | 8
C=CCN1C(=O)[C@]2(O[C@H](CCO)[C@@H]([Si](C)(C)c3ccc(OC)cc3)[C@@H]2C)c2cc(NC(=O)[C@H](C)O)ccc21 | 1 | 42* | . | -3 | 2
CC(=O)Nc1ccc(C=NNc2ccc(S(=O)(=O)Nc3ccccc3C(=O)O)cc2[N+](=O)[O-])cc1 | 1 | 4 | -3 | 4 | 17*
COc1cc(/C=C(\C#N)C(=O)c2ccc(O)c(O)c2)cc(I)c1O | -15 | 0 | -4 | 1 | 20*
C[C@@H]1CCCCO[C@@H](CN(C)Cc2ccc3c(c2)OCO3)[C@H](C)CN([C@H](C)CO)C(=O)c2cc(NC(=O)Nc3ccc4c(c3)OCO4)ccc2O1 | -11 | -24 | . | 32* | 2
Cc1cc(/C=N/N2CCN(C)CC2)c(C)n1-c1ccc(Cl)cc1 | -1 | 8 | -2 | 48* | 3
COCCn1c(=N)c(S(=O)(=O)c2ccc(F)cc2)cc2c(=O)n3ccccc3nc21 | -1 | -2 | 104* | -2 | -4
COc1ccc(S(=O)(=O)Nc2ccc3c(c2)C(=O)N([C@H](C)CO)C[C@@H](C)[C@@H](CN(C)Cc2ccc(C(F)(F)F)cc2)OCCCC[C@H](C)O3)cc1 | 15 | -6 | . | 1 | 17*
Cc1noc(C)c1C(=O)Nc1nc(-c2cccs2)cs1 | 10 | 10 | -5 | 0 | -1
O=c1[nH][nH]c2c([N+](=O)[O-])ccc(F)c12 | -1 | 3 | -4 | 1 | .
COc1cc2c(oc(=O)c3cc(C)cc(OC)c32)c2c(C3OC(C)C(O)C(C)(O)C3O)ccc(O)c12 (configuration not stated) | -5 | -3 | -7 | -1 | 19*
SMILES | S100A4 MyoIIA | DENV2 CPE rescue | CaV13 ICDI inh | MLL AF4-AF9 inh | SIRT5 block
COc1ccc(C#Cc2ccc3c(c2)O[C@@H](CN(C)C(=O)c2ccccn2)[C@H](C)CN([C@H](C)CO)S3(=O)=O)cc1 | -3 | 2 | . | 5 | 4
C[C@H]1CN([C@@H](C)CO)S(=O)(=O)c2ccc(C#CC3CC3)cc2O[C@@H]1CN(C)Cc1ccc(F)cc1 | -19 | 0 | . | 2 | 19*
CCCNC(=O)[C@H]1[C@H](CO)[C@H]2Cn3c(ccc(-c4ccc(OC)cc4)c3=O)[C@H]2N1CCC | 17 | 13 | . | -3 | 16*
C[C@H]1CN([C@@H](C)CO)C(=O)c2cc(NS(C)(=O)=O)ccc2O[C@@H]1CN(C)Cc1ccc(-c2ccccc2)cc1 | -1 | 0 | . | 1 | -1
CCC(C)NC(=O)CCn1c(-c2ccc(F)cc2)cc(C(C)=O)c1C (configuration not stated) | 4 | -3 | 4 | -3 | -3
COc1ccccc1NC(=O)N1C[C@H](O)COC[C@@H]2O[C@H](CC(=O)NCc3ccccc3)CC[C@H]21 | -1 | 1 | . | -5 | 1
CO[C@H]1CN(C)C(=O)c2cc(NC(C)=O)ccc2OC[C@@H](C)N(C(=O)Cc2ccccn2)C[C@H]1C | 0 | -3 | . | ? | -3
C[C@@H]1CN([C@@H](C)CO)C(=O)c2cccc(NC(=O)C3CC3)c2O[C@@H]1CN(C)Cc1ccncc1 | 2 | 20 | . | 0 | -2
COc1ccc(C#Cc2ccc3c(c2)[C@H]2[C@H](CCN2S(=O)(=O)c2ccccc2C)[C@@H](CO)N3C)cc1 | -5 | -11 | . | -2 | 5
Cc1ccc(CN2CC(=O)N3[C@H](CO)[C@@H](c4ccc(Br)cc4)[C@@H]3C2)cc1 | 9 | 14 | . | 2 | -1
COc1ccc(NC(=O)N[C@@H](CCSC)C(=O)O)cc1OC | -3 | -1 | -5 | -5 | 19*
COc1cc(C(=O)NCCOc2ccccc2)cc(OC)c1OC | -2 | 17 | -3 | -1 | -1
